Measurements published in ChEMBL document CHEMBL1649161, “Pharmacokinetics of EDP-420 after ascending single oral doses in healthy adult volunteers” (Antimicrob Agents Chemother, 2009).
≈ marks a conversion by molar mass, not a printed value.

Key:
Homo sapiens [1] = test: Toxicity in healthy human assessed as incidence of adverse events at 100 to 1200 mg, po administered as single dose; format: organism-based; conditions: in vivo
How it was run: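 Randomized, double-blind, placebo-controlled single ascending dose study with eight subjects per group (6 drug, 2 placebo of microcrystalline cellulose). Subjects were fasted before dosing. Safety labs were done at 120 h, with a full chemistry panel also at 72 and 96 h for the top dose. Final evaluation on day 8–10, with adverse events recorded.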

[2] = Elimination rate constant in healthy human plasma at 1200 mg, po administered as single dose measured after 120 hrs; format: ADME, organism-based
[3] = Cmax in healthy human plasma at 400 mg, po administered as single dose measured after 120 hrs; format: ADME, organism-based; design: dose 400 mg, route oral
How it was run: (§1)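 Healthy adults (n = 6 per dose) took a single oral suspension fasted (8 h before, 4 h after). Plasma was sampled from 0.25 to 120 h postdose and quantified by validated LC-MS/MS after acetonitrile precipitation (LLOQ 1 ng/ml). Cmax was read directly from observed concentration–time data; the group mean was reported.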

[4] = AUC (0 to last) in healthy human plasma at 100 mg, po administered as single dose measured after 120 hrs; format: ADME, organism-based; design: dose 100 mg, route oral, time 0 - last
How it was run: (§2)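 Healthy adults (6 per dose group) received a single oral suspension after an 8-h fast, with food withheld 4 h. EDTA blood was drawn predose to 120 h. Plasma was protein-precipitated with ACN and assayed by LC-MS/MS (clarithromycin internal standard; range 1–1,000 ng/ml). AUC0-last was computed by linear-up/log-down trapezoid; AUC0-∞ added Clast/λz. Values are noncompartmental means.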

[5] = Apparent volume of distribution in healthy human plasma at 1200 mg, po administered as single dose measured after 120 hrs; format: ADME, organism-based
[6] = Tmax in healthy human plasma at 100 mg, po administered as single dose measured after 120 hrs; format: ADME, organism-based
How it was run: (§3)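 Fasted healthy adults (n = 6 per group) took one oral suspension dose. Plasma was sampled from predose through 0.25–120 h postdose and measured by validated LC-MS/MS (lower limit 1 ng/ml). Tmax was read directly from observed concentration–time data using actual sampling times and reported as median with range.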

[7] = Renal clearance in healthy human assessed as cumulative fraction excreted unchanged in urine at 100 mg, po administered as single dose measured after 48 hrs; format: ADME, organism-based; conditions: read-out: Fraction Recovered in urine
How it was run: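 After a single oral fasted suspension dose in healthy adults (6 per group), urine was collected in intervals to 48 h and measured by LC-MS/MS. fe0-48 = Ae0-48 (summed interval volume × concentration) / dose × 100%; the mean was reported.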

[8] = Apparent volume of distribution in healthy human plasma at 100 mg, po administered as single dose measured after 120 hrs; format: ADME, organism-based
[9] = Cmax in healthy human plasma at 200 mg, po administered as single dose measured after 120 hrs; format: ADME, organism-based; design: dose 200 mg, route oral; how it was run: as §1
[10] = Apparent volume of distribution in healthy human plasma at 800 mg, po administered as single dose measured after 120 hrs; format: ADME, organism-based
[11] = Cmax in healthy human plasma at 100 mg, po administered as single dose measured after 120 hrs; format: ADME, organism-based; design: dose 100 mg, route oral; how it was run: as §1
Streptococcus pneumoniae = test: Antimicrobial activity against Streptococcus pneumoniae; format: functional
[12] = Half life in healthy human plasma at 100 mg, po administered as single dose measured after 120 hrs; format: ADME, organism-based
[13] = AUC (0 to last) in healthy human plasma at 200 mg, po administered as single dose measured after 120 hrs; format: ADME, organism-based; design: dose 200 mg, time 0 - last, route oral; how it was run: as §2
[14] = Apparent oral clearance in healthy human plasma at 400 mg, po administered as single dose measured after 120 hrs; format: ADME, organism-based
How it was run: (§4)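 Single oral suspension dose in fasted healthy adults (6 per group). Plasma was collected to 120 h and measured by LC-MS/MS (1–1,000 ng/ml). Apparent oral clearance was dose divided by AUC0-∞ (noncompartmental, linear-up/log-down trapezoid extrapolated with Clast/λz); the mean was reported.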

[15] = Tmax in healthy human plasma at 200 mg, po administered as single dose measured after 120 hrs; format: ADME, organism-based; how it was run: as §3
[16] = Renal clearance in healthy human assessed as cumulative fraction excreted unchanged in urine at 800 mg, po administered as single dose measured after 48 hrs; format: ADME, organism-based; conditions: read-out: Fraction Recovered in urine
How it was run: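 Urine collected predose and over 0–2, 2–4, 4–6, 6–8, 8–12, 12–24 and 24–48 h after a single oral suspension dose, given after an 8-h fast with no food for 4 h after. Volumes measured, stored at −20°C, EDP-420 quantified by LC-MS/MS. fe0-48 = Ae0-48/dose × 100%, where Ae0-48 is the sum of volume × concentration over the intervals. Six active subjects per dose.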

[17] = Half life in healthy human plasma at 200 mg, po administered as single dose measured after 120 hrs; format: ADME, organism-based
[18] = AUC (0 to infinity) in healthy human plasma at 400 mg, po administered as single dose measured after 120 hrs; format: ADME, organism-based; design: dose 400 mg, route oral, time infinity; how it was run: as §2
Homo sapiens [19] = test: Renal clearance in healthy human assessed as cumulative amount excreted in urine at 400 mg, po administered as single dose measured after 48 hrs; format: ADME, organism-based; conditions: in vivo
How it was run: (§5)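 Healthy adults (6 per dose) received a single fasted oral suspension dose. Urine was collected predose and over 0–2, 2–4, 4–6, 6–8, 8–12, 12–24 and 24–48 h intervals, volumes were recorded, and aliquots were stored at −20°C. Samples were assayed by LC-MS/MS. Ae0-48 is the summed volume × concentration over all intervals; the mean was reported.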

[20] = Renal clearance in healthy human at 100 mg, po administered as single dose measured after 48 hrs; format: ADME, organism-based, Kidney; conditions: in vivo, read-out: CL_renal (converted)
How it was run: (§6)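 Healthy adults (6 active per dose) got a single oral suspension dose after an 8-h fast, with food withheld 4 h. Urine over 0–48 h in intervals and serial EDTA plasma were assayed by validated LC-MS/MS, with plasma calibration from 1 to 1,000 ng/ml. CLR = Ae0-48 (urine volume × concentration summed) divided by plasma AUC0-48.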

Legionella sp. = test: Antimicrobial activity against Legionella sp.; format: functional
[21] = Apparent oral clearance in healthy human plasma at 1200 mg, po administered as single dose measured after 120 hrs; format: ADME, organism-based; how it was run: as §4
[22] = AUC (0 to infinity) in healthy human plasma at 100 mg, po administered as single dose measured after 120 hrs; format: ADME, organism-based; design: dose 100 mg, route oral, time infinity; how it was run: as §2
Homo sapiens [23] = test: Renal clearance in healthy human assessed as cumulative amount excreted in urine at 1200 mg, po administered as single dose measured after 48 hrs; format: ADME, organism-based; conditions: in vivo; how it was run: as §5
[24] = Apparent oral clearance in healthy human plasma at 200 mg, po administered as single dose measured after 120 hrs; format: ADME, organism-based; how it was run: as §4
[25] = Elimination rate constant in healthy human plasma at 100 mg, po administered as single dose measured after 120 hrs; format: ADME, organism-based
[26] = Renal clearance in healthy human at 1200 mg, po administered as single dose measured after 48 hrs; format: ADME, organism-based, Kidney; conditions: in vivo, read-out: CL_renal (converted); how it was run: as §6
Streptococcus pyogenes = test: Antimicrobial activity against Streptococcus pyogenes; format: functional
[27] = AUC (0 to infinity) in healthy human plasma at 800 mg, po administered as single dose measured after 120 hrs; format: ADME, organism-based; design: dose 800 mg, route oral, time infinity; how it was run: as §2
[28] = Apparent volume of distribution in healthy human plasma at 400 mg, po administered as single dose measured after 120 hrs; format: ADME, organism-based
Homo sapiens [29] = test: Renal clearance in healthy human assessed as cumulative amount excreted in urine at 200 mg, po administered as single dose measured after 48 hrs; format: ADME, organism-based; conditions: in vivo; how it was run: as §5

With `CC[C@H]1OC(=O)[C@H](C)C(=O)[C@H](C)[C@@H](O[C@@H]2O[C@H](C)C[C@H](N(C)C)[C@H]2O)[C@@]2(C)C[C@@H](C)/C(=N\C(C)=O)[C@H](C)[C@@H](OC/C(=N\OCc3ccc(-n4cccn4)nc3)CO2)[C@]1(C)O` [MODITHROMYCIN] the Activity (Homo sapiens [1]) was 16.7%, the k el at 120 h [2] was 9.56e-06 s⁻¹ and the Cmax [3] was 542 ng/mL. The AUC(0-t) at 120 h [4] was 3400 ng·h/mL, the Vd/F [5] was 909 L and the Tmax [6] was 1.75 h. For the same molecule, the dose excreted at 48 h [7] was 8.57%, the Vd/F [8] was 656 L and the Cmax [9] was 360 ng/mL. The Vd/F [10] was 601 L, the Cmax [11] was 196 ng/mL and the MIC (Streptococcus pneumoniae) was 0.25 µg/mL (≈ 0.297 µM). The half-life [12] was 936 min, the AUC(0-t) at 120 h [13] was 7650 ng·h/mL and the CL/F [14] was 463 mL/min. The Tmax [15] was 2.5 h, the dose excreted at 48 h [16] was 11.4% and the half-life [17] was 948 min. The AUC(0-inf) [18] was 14400 ng·h/mL, the “Amount Recovered in urine” value (Homo sapiens [19]) was 41.9 mg and the CL renal at 48 h [20] was 46.3 mL/min. The MIC90 (Legionella sp.) was 0.031 µg/mL (≈ 0.0369 µM), the CL/F [21] was 523 mL/min and the AUC(0-inf) [22] was 3430 ng·h/mL. For the same molecule, the “Amount Recovered in urine” value (Homo sapiens [23]) was 70.1 mg, the CL/F [24] was 432 mL/min and the k el at 120 h [25] was 1.23e-05 s⁻¹. It also gave a CL renal at 48 h [26] of 41.3 mL/min, a Ratio (Streptococcus pyogenes) of 32 and an AUC(0-inf) [27] of 33900 ng·h/mL. For the same molecule, the Vd/F [28] was 635 L and the “Amount Recovered in urine” value (Homo sapiens [29]) was 24.5 mg.
